{
  "source": "ChEMBL document CHEMBL4020840",
  "about": "“Synthesis and Biological Evaluation of Selenium-Containing 4-Anilinoquinazoline Derivatives as Novel Antimitotic Agents” (J Med Chem, 2018)",
  "key": {"A549 [1]": {"system": "A549", "assay": "Growth inhibition of human A549 cells after 48 hrs by MTT assay", "assay_type": "functional, cell-based", "settings": "A549, 48 h"}, "[2]": {"assay": "Resistance factor, ratio of IC50 for human A549/CDDP cells to IC50 for human A549 cells", "assay_type": "functional", "procedure,_shortened": "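MTT assay: log-phase cells were seeded at 5 × 10³/well for 24 h, then exposed to a concentration series for 48 h. MTT (5 mg/mL) was added for 4 h, formazan was dissolved in DMSO, and A570 was read. IC50 values came from dose–response curves of at least three independent experiments. Resistance factor = IC50 in the resistant line / IC50 in the parental sensitive line.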"}, "[3]": {"assay": "Inhibition of porcine brain tubulin polymerization measured every 60 secs for 90 mins by DAPI staining based fluorescence assay", "parameters": "species or system Sus scrofa", "procedure,_shortened": "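Purified tubulin was tested in a kit assay. Final buffer: 80 mM PIPES sesquisodium (pH 6.9), 2.0 mM MgCl₂, 0.5 mM EGTA, 1 mM GTP, 10.2% glycerol. Compound (0.1–10 μM) was prewarmed at 37 °C for 1 min before tubulin was added. DAPI reporter fluorescence (ex 340 / em 410 nm) was read every 60 s for 90 min. Area under the curve gave percent inhibition versus control and the IC50.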"}, "A549 [4]": {"system": "A549", "assay": "Induction of apoptosis in human A549 cells assessed as late apoptotic cells at 2 nM after 24 hrs by Annexin V-FITC/propidium iodide staining based flow cytometry (reference value: 0.08%)", "assay_type": "functional"}, "A549 [5]": {"system": "A549", "assay": "Induction of apoptosis in human A549 cells assessed as necrotic cells at 4 nM after 24 hrs by Annexin V-FITC/propidium iodide staining based flow cytometry (reference value: 0.10%)", "assay_type": "functional"}, "A549 [6]": {"system": "A549", "assay": "Induction of apoptosis in human A549 cells assessed as late apoptotic cells at 2 nM after 48 hrs by Annexin V-FITC/propidium iodide staining based flow cytometry (reference value: 0.03%)", "assay_type": "functional"}, "A549 [7]": {"system": "A549", "assay": "Induction of mitochondrial membrane disruption in human A549 cells assessed as cells with intact mitochondrial membrane at 4 nM after 48 hrs by JC1 staining based flow cytometry (reference value: 99.13%)", "assay_type": "functional"}},
  "data": [
    {"compound": "C[Se]c1ccc(N(C)c2nc(C)nc3ccccc23)cc1", "values": [
      {"measurement": "IC50", "setting": "A549 [1]", "value": 0.002, "unit": "µM"},
      {"measurement": "Ratio IC50", "setting": "[2]", "value": 4.09},
      {"measurement": "IC50", "setting": "[3]", "value": 1.89, "unit": "µM"},
      {"measurement": "Activity", "setting": "A549 [4]", "value": 3.82, "unit": "%"},
      {"measurement": "Activity", "setting": "A549 [5]", "value": 2.28, "unit": "%"},
      {"measurement": "Activity", "setting": "A549 [6]", "value": 20.5, "unit": "%"},
      {"measurement": "Activity", "setting": "A549 [7]", "value": 56.98, "unit": "%"}
    ]}
  ]
}
